# Published values gathered from unrelated publications.
# Lines come from different studies, so protocols differ.
# ESR1: Estrogen receptor (ESR1, Homo sapiens, UniProt P03372)
# M-phase phosphoprotein 8 chromodomain: M-phase phosphoprotein 8, chromodomain (Homo sapiens, UniProt Q99549)
# ADRA2C: Alpha-2C adrenergic receptor (ADRA2C, Homo sapiens, UniProt P18825)
Compound,target,read-out,mode,method,measurement,result
Oc1ccc(-c2cc(Cl)ccc2Cl)c(Cl)c1,ESR1,reporter gene,agonist,luciferase,EC50,200 nM
CCCCCNC(=N)N/N=C/c1c[nH]c2ccc(OC)cc12,"5-hydroxytryptamine receptor 1A (HTR1A, Homo sapiens, UniProt P08908)",calcium signal,agonist,fluorescence,EC50,18000 nM
CCN(CCCC[C@H](NC(=O)[C@H](CC(C)C)NC(=O)[C@H](C)NC(=O)[C@H](Cc1ccccc1)NC(=O)c1ccc(Br)c(N)c1)C(=O)N[C@@H](CO)C(N)=O)C(C)C,M-phase phosphoprotein 8 chromodomain,cell-free assay,,TR-FRET,IC50,290 nM
Clc1ccc(-c2ccccc2Cl)cc1,ESR1,reporter gene,agonist,luciferase,EC50,20000 nM
CC[N+](C)(C)c1cccc(O)c1,"AChE (Phlebotomus papatasi, UniProt M1F887)",enzyme activity,inhibitor,,IC50,1180 nM
C[C@H](N)Cn1ncc2ccc3c(c21)CCCO3,ADRA2C,ligand displacement,,radioligand,Ki,24800 nM
C[C@H]1CCC[C@H](O)CCC/C=C/c2cc(O)cc(O)c2C(=O)O1,ESR1,reporter gene,agonist,luciferase,EC50,0.13 nM
CCCC[C@@H](NC(=O)[C@@H](N)Cc1c(C)cc(O)cc1C)C(=O)NCC(=O)N[C@@H](Cc1ccc(F)cc1)C(=O)N(C)CCC[C@@]1(c2ccc(F)cc2)OCc2cc(C#N)ccc21,ADRA2C,ligand displacement,,radioligand,Ki,280 nM
CCN(CCCC[C@H](NC(=O)[C@H](CC(C)C)NC(=O)[C@H](C)NC(=O)[C@H](Cc1ccccc1)NC(=O)c1ccncc1)C(=O)N[C@@H](CO)C(N)=O)C(C)C,M-phase phosphoprotein 8 chromodomain,cell-free assay,,TR-FRET,IC50,990 nM
Clc1ccc(Cl)c(-c2ccccc2Cl)c1,ESR1,reporter gene,agonist,luciferase,EC50,9000 nM
CCN(CCCC[C@H](NC(=O)[C@H](CC(C)C)NC(=O)[C@H](C)NC(=O)[C@H](Cc1ccccc1)NC(=O)c1ccoc1)C(=O)N[C@@H](CO)C(N)=O)C(C)C,M-phase phosphoprotein 8 chromodomain,cell-free assay,,TR-FRET,IC50,1200 nM
O=C(CCCc1ccccc1)OC(CCN1CCN(CCCN(c2ccc(F)cc2)c2ccc(F)cc2)CC1)c1ccccc1 (centres unmarked),"Norepinephrine transporter (Slc6a2, Rattus norvegicus, UniProt Q9WTR4)",ligand displacement,,radioligand,Ki,> 10000 nM
CCN(CCCC[C@H](NC(=O)[C@H](CC(C)C)NC(=O)[C@H](C)NC(=O)[C@H](Cc1c(F)c(F)c(F)c(F)c1F)NC(=O)c1cccnc1)C(=O)N[C@@H](CO)C(N)=O)C(C)C,M-phase phosphoprotein 8 chromodomain,cell-free assay,,TR-FRET,IC50,1600 nM
O=c1c2ccccc2[se]n1-c1ccccc1,"Leucine-rich repeat serine/threonine-protein kinase 2 (LRRK2, Homo sapiens, UniProt Q5S007, G2019S)",enzyme activity,inhibitor,radiometric,IC50,1860 nM
